Two compounds from publication PMC4593394 (ACS chemical biology, 2015) can be followed below.

One data set addresses wt p97 (Homo sapiens, UniProt P55072). As to the kind of experiment: p97 ATPase assay. Format: biochemical. The procedure, abridged:
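Test compound in DMSO (0.0004–100 μM) preincubated 10 min at 21 °C, then 100 μM ATP added at 21 °C. IC50 fitted from % inhibition versus log concentration. Screen: 100 μM pure compounds, EDTA positive control.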

For a further data set, the target named is p97–Cys0 (Homo sapiens, UniProt P55072, C105V/C174V/C184V/C209A/C415V/C522A/C535V/C572V/C691V/C695V/C69V/C77V). As to the kind of experiment: ATPase assay, cysteine-less p97 variant. Format: biochemical. A digest of the protocol: (§1)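 His-tagged p97 variants were expressed from pET14b in E. coli BL21(DE3) and purified on Talon resin; C522A and C209A were also run on Superose 6. Enzyme (100 nM) was in 50 mM Tris pH 7.4, 150 mM KCl, 10 mM MgCl2, 1 mM DTT. Compound (0.0004–100 μM, 12 points, DMSO) was preincubated 10 min at 21 °C. 100 μM ATP was added at 21 °C. IC50 came from % inhibition versus log concentration.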
p97–Cys0, sequence (P55072 whole entry C69V/C77V/C105V/C174V/C184V/C209A/C415V/C522A/C535V/C572V/C691V/C695V): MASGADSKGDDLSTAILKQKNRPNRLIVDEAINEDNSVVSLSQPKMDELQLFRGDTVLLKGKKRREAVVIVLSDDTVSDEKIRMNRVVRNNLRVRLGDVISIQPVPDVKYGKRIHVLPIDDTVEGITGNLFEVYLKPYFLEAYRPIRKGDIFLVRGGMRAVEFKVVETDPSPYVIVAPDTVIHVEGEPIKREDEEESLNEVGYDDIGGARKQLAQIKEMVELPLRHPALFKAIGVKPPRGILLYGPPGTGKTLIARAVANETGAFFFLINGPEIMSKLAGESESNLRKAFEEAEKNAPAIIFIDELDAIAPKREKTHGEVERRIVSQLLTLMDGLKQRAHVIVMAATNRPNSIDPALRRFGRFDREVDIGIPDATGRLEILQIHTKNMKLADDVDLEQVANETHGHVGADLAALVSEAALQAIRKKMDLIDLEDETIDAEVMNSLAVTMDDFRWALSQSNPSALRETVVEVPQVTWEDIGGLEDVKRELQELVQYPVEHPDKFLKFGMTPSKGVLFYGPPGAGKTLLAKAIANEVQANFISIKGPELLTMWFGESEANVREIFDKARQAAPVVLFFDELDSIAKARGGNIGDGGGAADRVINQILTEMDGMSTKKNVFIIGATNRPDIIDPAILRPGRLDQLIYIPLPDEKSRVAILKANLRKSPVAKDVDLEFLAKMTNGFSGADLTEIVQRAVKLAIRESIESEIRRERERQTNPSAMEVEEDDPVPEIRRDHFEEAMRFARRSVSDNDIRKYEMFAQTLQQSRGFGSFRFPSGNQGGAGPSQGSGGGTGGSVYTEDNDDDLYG

The target of the next data set is p97–C209A (Homo sapiens, UniProt P55072, C209A). As to the kind of experiment: ATPase assay, p97 C209A variant. Format: biochemical. A digest of the protocol: as §1
p97–C209A, sequence (P55072 whole entry C209A): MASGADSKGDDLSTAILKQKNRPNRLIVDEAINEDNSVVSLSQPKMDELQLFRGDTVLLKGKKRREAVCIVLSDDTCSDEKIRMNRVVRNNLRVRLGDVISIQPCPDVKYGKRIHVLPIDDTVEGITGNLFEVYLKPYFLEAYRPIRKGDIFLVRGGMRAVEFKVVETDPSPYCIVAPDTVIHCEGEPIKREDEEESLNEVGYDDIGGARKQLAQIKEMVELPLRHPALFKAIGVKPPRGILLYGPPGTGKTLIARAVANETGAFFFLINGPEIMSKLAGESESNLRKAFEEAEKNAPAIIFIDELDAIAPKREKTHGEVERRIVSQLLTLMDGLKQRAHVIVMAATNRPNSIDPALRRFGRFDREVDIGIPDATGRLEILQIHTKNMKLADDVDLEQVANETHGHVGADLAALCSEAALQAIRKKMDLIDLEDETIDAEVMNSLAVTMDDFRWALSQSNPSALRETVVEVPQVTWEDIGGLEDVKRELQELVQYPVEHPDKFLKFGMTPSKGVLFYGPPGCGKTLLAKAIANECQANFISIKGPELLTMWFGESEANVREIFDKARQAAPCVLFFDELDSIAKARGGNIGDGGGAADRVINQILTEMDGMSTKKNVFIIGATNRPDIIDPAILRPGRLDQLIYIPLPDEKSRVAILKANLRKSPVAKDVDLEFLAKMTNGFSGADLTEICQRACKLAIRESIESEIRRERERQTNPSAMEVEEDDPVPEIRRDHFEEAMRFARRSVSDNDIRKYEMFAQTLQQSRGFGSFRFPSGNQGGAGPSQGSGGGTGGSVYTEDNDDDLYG
A further data set concerns the target p97–C522A (Homo sapiens, UniProt P55072, C522A). As to the kind of experiment: ATPase assay, p97 C522A variant. Format: biochemical. The procedure, abridged:
as §1

The target of a further data set is GroEL (Escherichia coli, UniProt P0A6F5). As to the kind of experiment: biochemical. On the set-up: species or system E. coli.
GroEL, sequence (P0A6F5 2-548): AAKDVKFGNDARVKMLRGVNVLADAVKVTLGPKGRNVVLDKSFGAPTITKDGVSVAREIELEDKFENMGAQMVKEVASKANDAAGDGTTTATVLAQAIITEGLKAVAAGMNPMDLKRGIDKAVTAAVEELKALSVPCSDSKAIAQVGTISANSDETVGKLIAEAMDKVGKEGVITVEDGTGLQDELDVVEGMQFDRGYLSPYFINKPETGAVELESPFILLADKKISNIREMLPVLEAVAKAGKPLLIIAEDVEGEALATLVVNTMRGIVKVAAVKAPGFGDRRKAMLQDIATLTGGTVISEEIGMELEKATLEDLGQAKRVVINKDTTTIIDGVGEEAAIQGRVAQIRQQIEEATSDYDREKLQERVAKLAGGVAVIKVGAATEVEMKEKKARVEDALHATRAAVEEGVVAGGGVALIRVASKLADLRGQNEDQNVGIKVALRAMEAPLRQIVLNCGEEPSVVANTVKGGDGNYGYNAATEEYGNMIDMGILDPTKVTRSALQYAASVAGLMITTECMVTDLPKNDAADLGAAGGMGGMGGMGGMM
The target of a further data set is ClpX (Escherichia coli, UniProt P0A6H1). As to the kind of experiment: ClpX ATPase assay. It is filed as biochemical, bacterial.
ClpX, sequence (P0A6H1 whole entry): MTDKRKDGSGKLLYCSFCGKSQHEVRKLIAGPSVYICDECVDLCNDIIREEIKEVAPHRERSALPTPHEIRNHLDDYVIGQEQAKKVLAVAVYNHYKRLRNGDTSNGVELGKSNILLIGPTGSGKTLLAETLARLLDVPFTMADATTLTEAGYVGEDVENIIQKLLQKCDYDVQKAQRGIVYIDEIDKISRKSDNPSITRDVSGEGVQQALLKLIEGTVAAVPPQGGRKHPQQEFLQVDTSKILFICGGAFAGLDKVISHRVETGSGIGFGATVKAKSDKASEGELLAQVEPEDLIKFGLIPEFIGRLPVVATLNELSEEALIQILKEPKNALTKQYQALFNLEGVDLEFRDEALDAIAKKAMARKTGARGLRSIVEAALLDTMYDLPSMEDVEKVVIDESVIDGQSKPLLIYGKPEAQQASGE
Data set [1] addresses N-ethylmaleimide sensitive factor (NSF) (Cricetulus griseus, UniProt P18708). As to the kind of experiment: NSF ATPase assay. It is filed as biochemical, Chinese hamster (Cricetulus griseus). A digest of the protocol: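 Chinese hamster NSF was expressed in E. coli Rosetta 2(DE3), purified by Talon then Superdex 200, and used at 200 nM in 50 mM Tris pH 7.4, 150 mM KCl, 10 mM MgCl2, 1 mM DTT. Compound (0.0004–100 μM in DMSO) was preincubated 10 min at 21 °C, then 100 μM ATP was added. IC50 was fitted from % inhibition on a semi-log plot.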

In a further data set the target is wild-type p97 (wt-p97) (Homo sapiens, UniProt P55072). As to the kind of experiment: Analysis of covalent reactivity: p97 ATPase activity after dialysis. It is filed as biochemical. The conditions noted are these: 1 μM compound, 1 μM p97, 2 mM ATP. The procedure, abridged: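 His-tagged wild-type p97 (pET14b, E. coli BL21(DE3), Talon-purified; 1 μM) was incubated with 1 μM compound in Tris/KCl/MgCl2/DTT buffer pH 7.4 at 4 °C 12 h, 21 °C 6 h or 37 °C 2 h; 1% DMSO served as control. The mixture was dialysed against buffer exchanged three times at 2-h intervals.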
wild-type p97 (wt-p97), sequence (P55072 whole entry): as the sequence (P55072 whole entry C209A) above, with A209C counted along it

Data set [2] concerns total ubiquitylated proteins in HEK293 cells. As to the kind of experiment: Total ubiquitylation, Western blot. Format: cell-based. The conditions noted are these: anti-ubiquitin antibody. A digest of the protocol:
(§2)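 HEK293 cells were treated with compound in DMEM/10% FBS for 24 h and lysed in SDS sample buffer with sonication. Lysates were run on 4–20% gradient SDS-PAGE and transferred to nitrocellulose, blocked 1 h in 5% milk, then probed with 1:1000 anti-ubiquitin, anti-XBP1s (spliced […] band) or anti-LC3 I/II (LC3-II lowest band). Secondaries were used at 1:3000 with chemiluminescent detection; lamin A or GAPDH served as loading controls.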
For orientation: In western blotting, separated proteins are transferred to a membrane and probed.

Data set [3] deals with Ub^G76VGFP in HEK293 cells. As to the kind of experiment: Ub^G76VGFP reporter level, Western blot. It is filed as cell-based. The conditions noted are these: anti-GFP Western blot.
A further data set concerns XBP1s in HEK293 cells. As to the kind of experiment: Unfolded protein response: XBP1 splicing, Western blot. Particulars: anti-XBP1 Western blot. It is filed as cell-based. A digest of the protocol:
as §2

A further data set has as its target 20S proteasome (Homo sapiens, UniProt P20618+P28074). As to the kind of experiment: 20S proteasome chymotrypsin-like activity. Particulars: 1.2 nM 20S proteasome, Suc-LLVY-AMC. It is filed as biochemical. The procedure, abridged:
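Kit-supplied 20S proteasome (1.2 nM final) was preincubated with test compound (eight-point, 3-fold serial dilutions) in kit reaction buffer at 37 °C for 10 min. Then 50 μM Suc-LLVY-AMC was added, followed by 1 h at 37 °C. AMC fluorescence was read at ex 380/em 440 nm. IC50 was taken from a semi-log plot of relative fluorescence versus concentration.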

Data set [4] concerns actin (phalloidin), vimentin, and annexin II. As to the kind of experiment: Immunofluorescence of structural proteins. Format: cell-based. The conditions noted are these: HEK293 cells, 4 h, concentrations used in the cellular studies.
Data set [5] in a line: in vitro. Particulars: human.
The nature of data set [6]: in vitro. Particulars: human. The source holds these as a separate data set.
Data set [7] is described as follows: in vitro. Particulars: human. The source holds these as a separate data set.
A short description of data set [8]: in vitro. The conditions noted are these: human. This is another data set of the same source.
A short description of data set [9]: in vitro. The conditions noted are these: human. The source holds these as a separate data set.
Data set [10] can be described thus: in vitro. The conditions noted are these: human. The source holds these as a separate data set.

wt p97, sequence (P55072 whole entry): as the sequence (P55072 whole entry C209A) above, with A209C counted along it
p97–C522A, sequence (P55072 whole entry C522A): as the sequence (P55072 whole entry C209A) above, with A209C, C522A counted along it
N-ethylmaleimide sensitive factor (NSF), sequence (P18708 whole entry): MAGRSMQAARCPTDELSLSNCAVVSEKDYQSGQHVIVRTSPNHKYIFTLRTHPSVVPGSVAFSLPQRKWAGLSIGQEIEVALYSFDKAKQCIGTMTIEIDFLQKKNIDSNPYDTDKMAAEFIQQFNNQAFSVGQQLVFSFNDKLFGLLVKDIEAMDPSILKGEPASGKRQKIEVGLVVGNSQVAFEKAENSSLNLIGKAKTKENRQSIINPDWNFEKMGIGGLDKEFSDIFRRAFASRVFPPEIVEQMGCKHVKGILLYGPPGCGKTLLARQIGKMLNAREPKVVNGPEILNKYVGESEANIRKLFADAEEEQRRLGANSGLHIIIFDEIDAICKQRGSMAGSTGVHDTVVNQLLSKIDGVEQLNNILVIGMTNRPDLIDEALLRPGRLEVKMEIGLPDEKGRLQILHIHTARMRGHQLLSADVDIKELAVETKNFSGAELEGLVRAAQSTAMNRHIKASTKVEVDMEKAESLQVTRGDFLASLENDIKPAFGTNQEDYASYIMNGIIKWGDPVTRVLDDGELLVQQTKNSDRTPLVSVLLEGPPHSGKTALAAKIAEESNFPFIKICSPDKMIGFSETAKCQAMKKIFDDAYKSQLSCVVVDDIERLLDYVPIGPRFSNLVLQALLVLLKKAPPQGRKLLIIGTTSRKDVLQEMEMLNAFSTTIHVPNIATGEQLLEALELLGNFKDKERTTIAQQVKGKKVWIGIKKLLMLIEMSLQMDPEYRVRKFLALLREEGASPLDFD

Broadly, the IC50 is the concentration needed to halve the response being measured. A lower IC50 goes with inhibition by little substance. With `CC1=C(CO)C(=O)O[C@@H]([C@@H](C)[C@H]2CC[C@H]3[C@@H]4C[C@H]5O[C@]56[C@@H](O)C=CC(=O)[C@]6(C)[C@H]4CC[C@]23C)C1` [Compound 1, withaferin A], the IC50 against wt p97 is 44 ± 0.21 µM; against p97–Cys0, > 200 µM; against p97–C209A it was 24.9 ± 1.91 µM; against p97–C522A, > 200 µM; at GroEL, > 200 µM; on ClpX, > 200 µM. The IC50 in [1] was > 200 µM. In addition, at wt p97 (100 μM for pure compounds, 384-well plate), the “inhibition of p97 in initial screen” value is reported as “moderate inhibition”. Also, the “effect of ATP concentration on the IC50 value” on wt p97 (varied ATP concentration) is “distinct shift in the IC50 value”. Further, the “inhibition of p97 ATPase remaining after extensive dialysis” value at wild-type p97 (wt-p97) is given as “slight inhibition remained”. Moreover, the total ubiquitylation entry in data set [2] is listed as “increased”. Moreover, the “level of Ub^G76VGFP reporter” value in [3] is given as “dose-dependent, higher levels of reporter”. Also, the “increase in XBP1s” value with XBP1s in HEK293 cells is “did show an increase”. Moreover, the “inhibition of the 20S proteasome” value on 20S proteasome is reported as “inhibit”. Besides, in [4], the “effects on structural proteins” value is on record as “did not see effects”.
With `CC1=C(CO)C(=O)O[C@@H]([C@@H](C)[C@H]2CC[C@H]3[C@@H]4C[C@H]5O[C@]56[C@@H](O)[C@@H](O)CC(=O)[C@]6(C)[C@H]4CC[C@]23C)C1` [Compound 14, viscosalactone B], the IC50 against wt p97, against p97–Cys0, on p97–C209A, on p97–C522A, at GroEL and against ClpX was > 200 µM throughout. For the same compound, the IC50 in data set [1] was > 200 µM. In addition, the IC50 at 48 h in “in vitro [5]”, in “in vitro [6]”, in “in vitro [7]”, in “in vitro [8]”, in “in vitro [9]” and in “in vitro [10]” was > 100 µM each time.
